The values below come from ChEMBL document CHEMBL4387722.

In data set [1] the target is T1, Phosphotyrosine protein phosphatase (Mycobacterium tuberculosis, UniProt A0A045ISB3).
T1 sequence (A0A045ISB3 whole entry): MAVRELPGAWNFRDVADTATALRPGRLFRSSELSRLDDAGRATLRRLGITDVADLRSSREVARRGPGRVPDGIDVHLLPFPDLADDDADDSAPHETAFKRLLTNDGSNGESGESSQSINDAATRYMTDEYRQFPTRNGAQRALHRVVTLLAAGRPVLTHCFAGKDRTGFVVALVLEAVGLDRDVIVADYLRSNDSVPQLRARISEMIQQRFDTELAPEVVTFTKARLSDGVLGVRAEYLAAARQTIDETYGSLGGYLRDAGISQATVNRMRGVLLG
Description: Inhibition of Mycobacterium tuberculosis His-tagged PtpB expressed in Escherichia coli Rosetta 2 (DE3) using pNPP as substrate after 30 mins by spectrophotometric method.

Data set [2] has as its target T2, Tyrosine-protein phosphatase non-receptor type 1 (Homo sapiens, UniProt P18031).
T2 sequence (P18031 whole entry): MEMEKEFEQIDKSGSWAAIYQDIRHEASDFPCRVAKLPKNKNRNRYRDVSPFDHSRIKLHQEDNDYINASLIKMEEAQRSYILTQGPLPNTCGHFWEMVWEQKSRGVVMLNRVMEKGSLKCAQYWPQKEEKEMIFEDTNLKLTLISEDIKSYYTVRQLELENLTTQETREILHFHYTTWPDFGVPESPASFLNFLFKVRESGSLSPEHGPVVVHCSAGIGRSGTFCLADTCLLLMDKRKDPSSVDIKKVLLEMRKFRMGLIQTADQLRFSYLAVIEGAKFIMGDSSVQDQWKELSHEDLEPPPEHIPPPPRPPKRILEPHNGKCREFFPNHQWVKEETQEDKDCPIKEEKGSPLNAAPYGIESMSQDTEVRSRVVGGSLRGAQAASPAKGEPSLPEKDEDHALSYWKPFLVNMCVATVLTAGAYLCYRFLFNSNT
The data set is described as follows: Inhibition of human PTPN1 expressed in Escherichia coli Rosetta 2 (DE3) using pNPP as substrate after 45 mins by spectrophotometric method.

Data set [3] deals with T3, Tyrosine-protein phosphatase non-receptor type 2 (Homo sapiens, UniProt P17706).
T3 sequence (P17706 whole entry): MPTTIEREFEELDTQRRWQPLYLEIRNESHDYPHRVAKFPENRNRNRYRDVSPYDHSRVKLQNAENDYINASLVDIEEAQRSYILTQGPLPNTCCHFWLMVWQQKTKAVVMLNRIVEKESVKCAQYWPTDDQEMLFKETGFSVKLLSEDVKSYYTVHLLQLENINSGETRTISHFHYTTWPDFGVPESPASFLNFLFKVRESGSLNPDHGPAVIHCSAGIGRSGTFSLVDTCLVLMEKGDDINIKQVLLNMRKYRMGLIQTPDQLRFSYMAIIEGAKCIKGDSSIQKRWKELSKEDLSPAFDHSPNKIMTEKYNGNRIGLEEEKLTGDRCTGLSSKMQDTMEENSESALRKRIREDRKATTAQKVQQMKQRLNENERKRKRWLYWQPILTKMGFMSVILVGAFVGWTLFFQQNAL
Description: Inhibition of human PTPN2 expressed in Escherichia coli Rosetta 2 (DE3) using pNPP as substrate after 45 mins by spectrophotometric method.

In data set [4] the target is T4, Tyrosine-protein phosphatase non-receptor type 5 (Homo sapiens, UniProt P54829).
T4 sequence (P54829 whole entry): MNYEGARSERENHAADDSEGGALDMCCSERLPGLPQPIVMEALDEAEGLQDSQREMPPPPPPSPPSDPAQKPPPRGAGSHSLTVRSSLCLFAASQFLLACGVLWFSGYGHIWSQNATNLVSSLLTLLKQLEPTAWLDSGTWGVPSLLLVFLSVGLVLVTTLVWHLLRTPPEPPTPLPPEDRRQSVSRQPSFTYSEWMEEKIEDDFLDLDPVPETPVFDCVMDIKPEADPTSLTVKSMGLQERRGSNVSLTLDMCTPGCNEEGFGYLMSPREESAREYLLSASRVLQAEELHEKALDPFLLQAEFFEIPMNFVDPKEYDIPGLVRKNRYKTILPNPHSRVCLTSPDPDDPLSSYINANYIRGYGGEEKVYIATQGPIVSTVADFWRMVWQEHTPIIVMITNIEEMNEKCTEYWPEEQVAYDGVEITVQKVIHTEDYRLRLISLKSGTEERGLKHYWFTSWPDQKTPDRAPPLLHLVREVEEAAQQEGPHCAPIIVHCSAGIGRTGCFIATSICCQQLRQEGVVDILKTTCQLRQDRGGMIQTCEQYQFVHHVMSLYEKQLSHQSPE
The data set is described as follows: Inhibition of human PTPN5 expressed in Escherichia coli Rosetta 2 (DE3) using pNPP as substrate after 45 mins by spectrophotometric method.

Data set [5] deals with Mycobacterium tuberculosis. Description: Antitubercular activity against Mycobacterium tuberculosis H37Rv after 5 days at 200 uM relative to control. The note with it: 120 h. Format: functional. In a few lines:
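M. tuberculosis grown in liquid culture with compound at a fixed 200 μM for 5 days. Growth inhibition expressed as percent of control.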

Data set [6] can be described thus: Inhibition of refolded rhodanese (unknown origin) preincubated with Escherichia coli GroEL/GroES for 60 mins by measuring rhodanese enzyme activity followed by compound addition by Fe(SCN)3 dye based spectrometric analysis. Further details: species or system Homo sapiens.
Data set [7] concerns the target T5, Malate dehydrogenase, mitochondrial (Sus scrofa, UniProt P00346).
T5 sequence (P00346 whole entry): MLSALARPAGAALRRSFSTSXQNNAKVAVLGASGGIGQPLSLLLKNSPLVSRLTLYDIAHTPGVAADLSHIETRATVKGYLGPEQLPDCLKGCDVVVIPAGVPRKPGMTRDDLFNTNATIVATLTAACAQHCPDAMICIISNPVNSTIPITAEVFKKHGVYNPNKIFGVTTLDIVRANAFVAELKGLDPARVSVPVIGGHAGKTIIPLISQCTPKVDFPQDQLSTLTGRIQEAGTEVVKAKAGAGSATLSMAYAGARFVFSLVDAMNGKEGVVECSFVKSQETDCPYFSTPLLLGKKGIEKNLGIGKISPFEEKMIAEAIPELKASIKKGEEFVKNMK
The data set is described as follows: Inhibition of refolded pig heart mitochondrial MDH preincubated with Escherichia coli GroEL/GroES for 45 mins using sodium mesoxalate as substrate followed by compound addition and measured after 20 to 30 mins by spectrometric analysis.

Data set [8] deals with T6, E. coli GroEL/ES (Escherichia coli, UniProt P0A6F5). Description: Inhibition of Escherichia coli GroEL expressed in Escherichia coli DH5alpha/Escherichia coli GroES expressed in Escherichia coli BL21 (DE3) assessed as reduction in GroEL/GroES-mediated denatured rhodanese refolding by measuring rhodanese enzyme activity after 45 mins by Fe(SCN)3 dye based spectrometric analysis.

Data set [9] addresses T6, E. coli GroEL/ES. The data set is described as follows: Inhibition of Escherichia coli GroEL expressed in Escherichia coliDH5alpha/Escherichia coli GroES expressed in Escherichia coli BL21 (DE3) assessed as reduction in GroEL/GroES-mediated denatured pig heart mitochondrial MDH refolding by measuring MDH enzyme activity using sodium mesoxalate as substrate after 20 to 40 mins by spectrometric analysis.

In the next data set the target is HSP60/HSP10 (Homo sapiens, UniProt P10809). Description: Inhibition of human HSP60 expressed in Escherichia coli Rosetta 2(DE3)/human HSP10 expressed in Escherichia coli Rosetta 2(DE3) pLysS cells assessed as reduction in HSP60/HSP10-mediated denatured pig heart mitochondrial MDH refolding by measuring MDH enzyme activity using sodium mesoxalate as substrate after 40 to 60 mins by spectrometric analysis.

A short description of data set [10]: Cytotoxicity against human THLE3 cells assessed as reduction in cell viability after 48 hrs by Alamar blue assay. The format is cell-based. In outline: (§1)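 Alamar Blue viability read-out. Human liver (THLE-3) and kidney (HEK 293) cells incubated with compound for 48 h. Tested in dose-response to derive CC50.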
Data set [11] can be described thus: Cytotoxicity against human HEK293 cells assessed as reduction in cell viability after 48 hrs by Alamar blue assay. The format is cell-based. In a few lines: as §1

pIC50: −log10 of the molar value.

HSP60/HSP10, sequence (P10809 whole entry): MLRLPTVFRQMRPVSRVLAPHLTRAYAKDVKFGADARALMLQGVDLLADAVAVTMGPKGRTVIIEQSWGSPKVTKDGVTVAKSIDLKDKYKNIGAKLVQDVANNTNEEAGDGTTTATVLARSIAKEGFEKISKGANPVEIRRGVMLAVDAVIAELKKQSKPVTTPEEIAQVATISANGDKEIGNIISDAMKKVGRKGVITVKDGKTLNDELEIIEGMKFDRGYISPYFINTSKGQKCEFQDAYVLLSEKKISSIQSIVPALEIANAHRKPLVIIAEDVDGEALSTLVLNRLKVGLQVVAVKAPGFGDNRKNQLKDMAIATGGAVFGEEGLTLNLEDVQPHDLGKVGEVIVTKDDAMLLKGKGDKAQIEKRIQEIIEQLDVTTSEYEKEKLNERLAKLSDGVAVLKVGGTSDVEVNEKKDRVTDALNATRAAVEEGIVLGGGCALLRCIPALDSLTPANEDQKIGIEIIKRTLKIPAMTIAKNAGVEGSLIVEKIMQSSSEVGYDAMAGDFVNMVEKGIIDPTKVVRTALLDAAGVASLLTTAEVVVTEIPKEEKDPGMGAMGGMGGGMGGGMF
HSP60/HSP10, sequence (P61604 whole entry, further chain): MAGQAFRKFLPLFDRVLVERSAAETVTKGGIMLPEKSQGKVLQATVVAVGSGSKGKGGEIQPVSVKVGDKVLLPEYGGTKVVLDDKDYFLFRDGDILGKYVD
T6 sequence (P0A6F5 whole entry, looked up): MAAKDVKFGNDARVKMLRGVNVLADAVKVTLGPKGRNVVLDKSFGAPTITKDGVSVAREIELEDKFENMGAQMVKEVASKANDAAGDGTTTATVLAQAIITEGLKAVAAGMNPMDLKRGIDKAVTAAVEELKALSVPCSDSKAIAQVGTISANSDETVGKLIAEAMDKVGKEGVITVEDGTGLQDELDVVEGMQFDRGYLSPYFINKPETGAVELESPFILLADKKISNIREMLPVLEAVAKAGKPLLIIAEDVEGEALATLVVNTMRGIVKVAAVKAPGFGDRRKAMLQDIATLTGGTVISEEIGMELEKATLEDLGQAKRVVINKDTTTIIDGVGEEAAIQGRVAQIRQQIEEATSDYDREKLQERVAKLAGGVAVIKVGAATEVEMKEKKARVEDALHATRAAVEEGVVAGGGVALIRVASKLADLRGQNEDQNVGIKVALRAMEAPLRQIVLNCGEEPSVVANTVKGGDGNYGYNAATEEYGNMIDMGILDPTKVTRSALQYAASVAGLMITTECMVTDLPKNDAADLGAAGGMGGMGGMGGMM

As to `O=S(=O)(Nc1ccc(-c2nc3ccccc3o2)cc1)c1ccccc1O`, the pIC50 in [1] is 4.51; in [2] it was 4.48; in data set [3] it was 4.24; in data set [4], 4.44; in data set [6] it was below 4.00; in [7] it was below 4.20. Also, the results for the negative logarithm of the IC50 (pIC50) on E. coli GroEL/ES [8], at E. coli GroEL/ES [9] and at HSP60/HSP10 were 3.90, 4.08 and below 4.00, respectively. This compound returned an inhibition at 200 µM in [5] of 0%. The figures for the CC50 at 48 h in data set [10] and in [11] were 81 µM and above 100 µM, respectively.

On to `O=S(=O)(Nc1ccc(-c2nc3ccccc3o2)cc1)c1ccc(Cl)cc1`, for which the pIC50 in data set [1] was 4.34; in data set [2], 4.37; in data set [3], 4.38; in data set [4] it was 4.44; in data set [6], below 4.00; in data set [7], below 4.20. Moreover, the figures for the negative logarithm of the IC50 (pIC50) at E. coli GroEL/ES [8], on E. coli GroEL/ES [9] and on HSP60/HSP10 were 3.82, below 4.00 and 4.21, respectively. In data set [5], this compound had an inhibition at 200 µM of 7%. For the same compound, the cytotoxic concentration (CC50) at 48 h is 81 µM in data set [10] and above 100 µM in data set [11].

On to `O=S(=O)(Nc1ccc(-c2nc3ccccc3o2)cc1)c1cccc(Cl)c1`, for which the negative-log IC50 (pIC50) in [1] is 4.37; in [2], 4.43; in data set [3], 4.17; in data set [4], 3.26; in [6], below 4.00; in data set [7], below 4.20. For the same compound, the negative logarithm of the IC50 (pIC50) on E. coli GroEL/ES [8] is 3.77; at E. coli GroEL/ES [9], 4.10; on HSP60/HSP10, 4.27. The compound also came in with an inhibition at 200 µM in [5] of 33%. Further, the CC50 at 48 h is 83 µM in [10] and above 100 µM in data set [11].

With `O=S(=O)(Nc1ccc(-c2nc3ccccc3o2)cc1)c1ccc(Cl)c(Cl)c1`, the pIC50 in data set [1] was 4.60; in data set [2] it was 4.54; in [3] it was 4.48; in data set [4], 4.52; in data set [6], below 4.00; in data set [7] it was below 4.20. The results for the pIC50 on E. coli GroEL/ES [8], on E. coli GroEL/ES [9] and on HSP60/HSP10 were 3.98, 4.37 and 4.60, respectively. This compound also gave an inhibition at 200 µM in data set [5] of 37%. For the same compound, the results for the CC50 at 48 h in data set [10] and in [11] were 84 µM and above 100 µM, respectively.

Consider `COc1ccc(Cl)cc1S(=O)(=O)Nc1ccc(-c2nc3ccccc3o2)cc1`, for which the negative logarithm of the IC50 (pIC50) in data set [1] was 4.54; in data set [2] it was 4.68; in [3] it was 4.55; in data set [4] it was 4.43; in data set [6] it was below 4.00; in data set [7], below 4.20. The pIC50 on E. coli GroEL/ES [8] was 4.08; at E. coli GroEL/ES [9], 4.23; at HSP60/HSP10, below 4.00. Also, the inhibition at 200 µM in data set [5] came out at 0%. The CC50 at 48 h worked out at 42 µM in data set [10] and 75 µM in data set [11].

As to `O=S(=O)(Nc1ccc2oc(-c3ccccc3)nc2c1)c1ccc(Cl)c(Cl)c1`, the pIC50 is 4.48 in data set [1]; 4.46 in data set [2]; 4.48 in [3]; 4.60 in [4]; below 4.00 in data set [6]; below 4.20 in data set [7]. For the same compound, the negative logarithm of the IC50 (pIC50) on E. coli GroEL/ES [8] is 3.82; at E. coli GroEL/ES [9], 4.10; on HSP60/HSP10, below 4.00. This compound also had an inhibition at 200 µM in data set [5] of 22%. Moreover, the results for the half-maximal cytotoxic concentration (CC50) at 48 h in data set [10] and in data set [11] were 55 µM and 71 µM, respectively.

Take `O=[N+]([O-])c1cc(S(=O)(=O)Nc2ccc3oc(-c4ccccc4)nc3c2)ccc1Cl`: the pIC50 in data set [1] was 4.48; in data set [2], 4.46; in [3] it was 4.40; in data set [4], 4.49; in [6], below 4.00; in [7], below 4.20. The figures for the pIC50 on E. coli GroEL/ES [8], on E. coli GroEL/ES [9] and on HSP60/HSP10 were 4.74, 4.80 and 4.77, respectively. The same compound showed an inhibition at 200 µM in data set [5] of 1%. Moreover, the CC50 at 48 h came to 25 µM in data set [10] and 90 µM in data set [11].

As to `O=S(=O)(Nc1ccc(-c2nc3ccccc3o2)cc1)c1ccccc1Cl`, the negative logarithm of the IC50 (pIC50) in data set [1] was 4.33; in data set [2], 4.23; in [3] it was 4.19; in [4] it was 4.29; in data set [6], below 4.00; in [7] it was below 4.20. The pIC50 is 3.77 at E. coli GroEL/ES [8], 4.07 at E. coli GroEL/ES [9] and below 4.00 at HSP60/HSP10. In [5], the inhibition at 200 µM worked out at 11%. Further, the CC50 at 48 h in data set [10] and in [11] was above 100 µM throughout.

`Cc1cccc(S(=O)(=O)Nc2ccc(-c3nc4ccccc4o3)cc2)c1`: the pIC50 in [1] was 4.40; in data set [2] it was 4.43; in [3] it was 4.40; in [4] it was 4.55; in [6], below 4.00; in data set [7] it was below 4.20. The values for the pIC50 at E. coli GroEL/ES [8], on E. coli GroEL/ES [9] and at HSP60/HSP10 were 3.78, 4.04 and below 4.00, respectively. The same compound displayed an inhibition at 200 µM in [5] of 13%. Further, the CC50 at 48 h in data set [10] was 81 µM; in [11], above 100 µM.
